Assay outcomes: PubChem, Broad Institute
GSK3beta inhib = human GSK3beta kinase inhibition; 300,000 compounds, 0.038% hits; AID 2097; activity score (negative = inhibition), % at 10 µM; GST-GSK3beta kinase, ADP-Glo luminescence, 60 min; hits give low values; P49841;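 active = more than half of replicate wells score below -50%, meaning over 50% inhibition versus plate controls; inconclusive = some replicates but at most half score below -50%; inactive = no replicate scores below -50%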;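 also: 0% = median DMSO wells and -100% = median GW8510 positive control wells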
Target sequence (P49841 whole entry, looked up): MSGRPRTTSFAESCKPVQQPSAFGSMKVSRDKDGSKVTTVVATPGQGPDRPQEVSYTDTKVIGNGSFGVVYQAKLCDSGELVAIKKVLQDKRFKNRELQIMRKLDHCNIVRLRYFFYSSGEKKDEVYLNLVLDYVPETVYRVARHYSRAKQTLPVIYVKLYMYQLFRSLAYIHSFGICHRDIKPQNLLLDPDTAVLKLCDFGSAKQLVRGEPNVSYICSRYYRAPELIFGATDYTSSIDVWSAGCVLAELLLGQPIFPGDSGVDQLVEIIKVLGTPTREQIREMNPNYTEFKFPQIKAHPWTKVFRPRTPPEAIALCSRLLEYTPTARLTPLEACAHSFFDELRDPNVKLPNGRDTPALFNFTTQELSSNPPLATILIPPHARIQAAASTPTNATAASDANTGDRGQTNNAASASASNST
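test system = GST-tagged human GSK3beta kinase, cell-free | reagent = 25 µM ATP with peptide substrate | dosing = one dose of 10 µM per compound | schedule = 60 min reaction, RT | detection = luminescent ADP-Glo measurement of ADP formed | control set = DMSO neutral wells and GW8510 at 20 µM as positive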
GSK3 alpha inh = inhibitors of human GSK-3 alpha kinase | P49840 | ADP-Glo luminescence, 60 min | inhibition, % at 10 µM | 320,000 compounds, 0.1% hits | AID 2650;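 active = more than half of replicates show inhibition above 20%; inconclusive = some but at most half of replicates above 20% inhibition; inactive = no replicate shows inhibition above 20%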;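 also: GST-tagged GSK-3 alpha with peptide substrate and 25 µM ATP; 0% = DMSO neutral wells and 100% = GW8510 positive control wells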
SR-BI DiI-HDL act = activators of SR-BI mediated HDL lipid uptake | CHO ldlA[mSR-BI] cells, DiI-HDL uptake fluorescence, 3 h; 100 = double the neutral-control signal | activation, % at 12.5 µM | 320,000 compounds, 0.096% hits | AID 504775;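 active = mean replicate activation of at least 60% and every replicate at or above 60%; inconclusive = mean or all-replicate condition met, but not both; inactive = mean below 60% and not all replicates reaching 60%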;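 also: 0% = median plate neutral-control signal and 100% = twice that signal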
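Material – SR-BI-overexpressing, LDLR-lacking CHO cells · Medium – BSA-supplemented, HEPES-buffered Ham's F12, pH 7.4 · Doses – single concentration · Times – compound with DiI-HDL co-incubation, 3 h at 37 °C · Measured by – bottom-read fluorescence, 550/595 nm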
SR-BI HDL uptake = blocks mouse SR-BI lipid uptake from DiI-HDL; inhibition, % at 12.5 µM; AID 488896; ldlA[mSR-BI] CHO cells, DiI-HDL uptake fluorescence, 3 h; Q61009; 320,000 compounds, 0.96% hits;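 active = mean replicate inhibition of at least 70% and a set share of replicates each scoring 70 or more; inconclusive = meets just one of the two criteria; inactive = fails both criteria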;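 also: 0% = median of neutral control wells and 100% = median of positive control wells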
CDK5 p35 inh = blocks human CDK5/p35 kinase activity; Recombinant CDK5/p35, ADP-Glo luminescence, 60 min; inhibition, % at 10 µM; 330,000 compounds, 0.01% hits; AID 488839;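 active = highest replicate inhibition of at least 50% and at least 75% of replicates reaching 50%; inconclusive = only one of the two criteria met; inactive = both criteria failed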;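 also: plate controls were DMSO neutral control for no effect and GW8510 at 10 µM for full effect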
DiI quencher = counter-screen for SR-BI lipid transfer inhibitors: DiI fluorescence quenchers | shares compounds with SR-BI HDL uptake | cell-free DiI-HDL fluorescence quenching, 30 min | AC50, µM (series often up to 35 µM), for inactives: at the top dose activity change, negative = quenching | 470 compounds, 20% hits;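 active = quenching, a falling signal, with AC50 below a set limit tied to the top valid dose, actives reach about 32 µM in these data; inconclusive = no clear call, values can overlap the other calls; inactive = rising signal, and the rest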
* marks the source's active call; other numbers are inactive results; ? = inconclusive; · = not tested or not shown. Compounds with a hit are over-represented: about 1.1% of the library has one in this group of screens.

SMILES	GSK3beta inhib	GSK3 alpha inh	SR-BI DiI-HDL act	SR-BI HDL uptake	CDK5 p35 inh	DiI quencher
CS(=O)(=O)N1CCc2cc(C(=O)Nc3cccc([N+](=O)[O-])c3)ccc21	-1	-1	-68	68	0	-13%
Cc1cc(C)c2nc(NNC(=O)c3ccc(S(=O)(=O)N4CC(C)CC(C)C4)cc3)sc2c1 (configuration not stated)	-3	-7	-139	139*	0	·
COc1cc(/C=C/C(=O)Nc2cccc(S(=O)(=O)NC3=NCCCCC3)c2)ccc1OCC#N	4	-1	-75	75*	-5	0%
Cc1ccccc1C(=O)N1CCc2cc(-c3nc(NC(=O)Cc4ccc5c(c4)OCO5)sc3C)ccc21	1	-1	-66	66	1	-2%
NCCCCC(N)c1cn([C@@H](CCC(=O)O)C(=O)N2CCNCC2)nn1 (some centres not stated)	·	-1	·	·	2	·
Cc1ccc(C)c(NC(=O)C(CC(=O)O)C2CCCO2)c1 (configuration not stated)	-1	0	-77	77*	-1	-2%
O=C(CN1CCOCC1)Nc1nc(-c2ccc3c(c2)CCN3S(=O)(=O)c2ccccc2)cs1	-4	0	-48	48	-1	3%
COc1ccccc1NC(=O)CN1CCN(CC(=O)Nc2ccc(C)c(F)c2)CC1	-3	1	-104	104*	1	-4%
CCc1sc(N2C(=O)C3C4CCC(C4=C(C)C)C3C2=O)nc1-c1ccccc1 (configuration not stated)	0	-3	-84	84*	0	2%
Cc1c(Cl)cccc1S(=O)(=O)N1CCC(C(=O)NNC(=O)C2CC2)CC1	-1	5	-45	45	-1	-1%
CC(C)[C@H](NC(=O)c1ccccc1)C(=O)OCC(=O)c1ccc2c(c1)NC(=O)CO2	0	-1	-10	10	2	·
CCCCCNCc1cccc(Br)c1	-1	1	2	-2	0	·
O=C(NCc1ccccc1F)C1CCN(C(=O)c2sccc2-n2cccc2)CC1	2	-30	-69	69	0	·
COc1cc(/C=C2\CC/C(=C\c3cc(OC)c(OC)c(OC)c3)C2=O)cc(OC)c1OC	2	3	-70	?	1	·
CC(C)N(CC(N)=O)c1ccc(S(=O)(=O)N2CCCC2)cn1	·	-5	2	-2	-1	·
O=C(N/N=C/c1ccc(O)c(O)c1)c1cccc(S(=O)(=O)N2CCCCC2)c1	·	-5	-4	4	2	·
CC1Cc2ccccc2N1C(=O)Cn1nnc(-c2ccccc2NC(=O)C2CCC2)n1 (configuration not stated)	-2	0	-79	79*	-1	15%
COCCCNC(=O)Cn1cnc2sc(C)c(S(=O)(=O)N3CC(C)CC(C)C3)c2c1=O (configuration not stated)	-1	6	10	-10	0	·
COc1ccc(C2/C=C\CN(S(=O)(=O)c3ccc(C)cc3)CC(=O)N2Cc2ccc(F)cc2)cc1 (configuration not stated)	-3	-2	-86	86*	1	-6%
Cc1ccc(N(CC(=O)O)S(C)(=O)=O)cc1	-2	1	17	-17	-2	·
CCN(C(=O)COn1nnc2ccc(S(=O)(=O)N(C)C)cc21)C1CCS(=O)(=O)C1 (configuration not stated)	·	0	-21	21	2	-3%
O=C1CN(C(=O)c2ccc3nc(Cc4cccc(Cl)c4)oc3c2)CCN1	2	0	9	-9	0	·
O=C(/C=C/c1ccccc1)Nc1cccc(C(=O)N2CCCC2)c1	·	·	·	·	0	·
O=C(N/N=C/c1cn(-c2ccccc2)nc1-c1ccc(F)cc1)c1ccc2c(c1)OCO2	-1	-2	-74	74*	0	·
COc1ccc(CNC(=O)C(c2ccc(C)cc2)N(Cc2cccs2)C(=O)c2ccc3c(c2)OCCO3)cc1 (configuration not stated)	2	-3	-26	26	-1	-1%
SMILES	GSK3beta inhib	GSK3 alpha inh	SR-BI DiI-HDL act	SR-BI HDL uptake	CDK5 p35 inh	DiI quencher
O=C(CSc1nc(-c2ccc(F)cc2)cc(C(F)(F)F)n1)NCCN1CCOCC1	3	2	-73	73*	-2	·
COc1ccc(CN2CCN(C(=O)c3ccc(S(=O)(=O)NCc4ccco4)cc3)CC2)cc1	·	·	-93	93*	-3	-5%
CC(C)C[C@H](NC(=O)N1CCCCCC1)C(=O)O	3	-2	19	-19	-3	·
CC1CCC(NC(=O)CCS(=O)(=O)c2ccc3c(c2)oc(=O)n3C)CC1 (configuration not stated)	-1	-2	7	-7	0	·
COc1cc(OC)cc(C(=O)N[C@H](C(=O)Nc2nc(-c3ccc(F)c(F)c3)cs2)C(C)C)c1	2	1	-84	84*	2	2%
CCN1C[C@@H]2[C@@H]3C(=O)N(Cc4ccccc4)C(=O)[C@@H]3[C@](C)(C(=O)OC)N2C1=NC	·	·	-17	17	3	·
O=C(Nc1ccc(N2CCCC2)cc1)c1cccc(Cl)c1Cl	1	0	-79	79*	3	·
CCOC(=O)C1CCCN(S(=O)(=O)NC[C@H]2O[C@@H](n3cnc4c(N)ncnc43)[C@H](O)[C@@H]2O)C1 (some centres not stated)	·	0	-81	81*	-1	3%
CCN(CC)CC(=O)Nc1ccc2c(c1)N(C(=O)CN(CC)CC)c1ccccc1CC2	-8	-5	20	-20	-1	·
COc1ccc(N2CC(C(=O)NCCc3ccc(Cl)cc3)CC2=O)c(OC)c1 (configuration not stated)	-1	·	-79	79*	0	-8%
CCCC(O)(c1ccc(OC)cc1)C(CN1CCOCC1)c1ccc(Cl)cc1 (configuration not stated)	4	-4	7	-7	0	·
COc1ccc(OC)c(NC(=O)CCC(=O)N(Cc2ccc(OC)c(OC)c2)c2nccs2)c1	-1	0	-73	?	-1	-10%
O=C(Oc1cccc(/C=N/Nc2nc(N3CCOCC3)nc(N3CCOCC3)n2)c1)c1ccco1	-5	-3	19	-19	0	·
CCC(C)NC(=O)Cn1cc(S(=O)(=O)N2CCN(c3ccccc3F)CC2)c2ccccc2c1=O (configuration not stated)	-1	-1	-87	87*	1	4%
CCn1c(COc2c(C)cccc2C)nnc1SCC(=O)N1CCN(c2ccccc2)CC1	0	·	-79	79*	1	-3%
